Measured values gathered from unrelated publications.
Target: Tyrosine-protein kinase receptor UFO (AXL, Homo sapiens, UniProt P30530)
One construct used (P30530 26-894): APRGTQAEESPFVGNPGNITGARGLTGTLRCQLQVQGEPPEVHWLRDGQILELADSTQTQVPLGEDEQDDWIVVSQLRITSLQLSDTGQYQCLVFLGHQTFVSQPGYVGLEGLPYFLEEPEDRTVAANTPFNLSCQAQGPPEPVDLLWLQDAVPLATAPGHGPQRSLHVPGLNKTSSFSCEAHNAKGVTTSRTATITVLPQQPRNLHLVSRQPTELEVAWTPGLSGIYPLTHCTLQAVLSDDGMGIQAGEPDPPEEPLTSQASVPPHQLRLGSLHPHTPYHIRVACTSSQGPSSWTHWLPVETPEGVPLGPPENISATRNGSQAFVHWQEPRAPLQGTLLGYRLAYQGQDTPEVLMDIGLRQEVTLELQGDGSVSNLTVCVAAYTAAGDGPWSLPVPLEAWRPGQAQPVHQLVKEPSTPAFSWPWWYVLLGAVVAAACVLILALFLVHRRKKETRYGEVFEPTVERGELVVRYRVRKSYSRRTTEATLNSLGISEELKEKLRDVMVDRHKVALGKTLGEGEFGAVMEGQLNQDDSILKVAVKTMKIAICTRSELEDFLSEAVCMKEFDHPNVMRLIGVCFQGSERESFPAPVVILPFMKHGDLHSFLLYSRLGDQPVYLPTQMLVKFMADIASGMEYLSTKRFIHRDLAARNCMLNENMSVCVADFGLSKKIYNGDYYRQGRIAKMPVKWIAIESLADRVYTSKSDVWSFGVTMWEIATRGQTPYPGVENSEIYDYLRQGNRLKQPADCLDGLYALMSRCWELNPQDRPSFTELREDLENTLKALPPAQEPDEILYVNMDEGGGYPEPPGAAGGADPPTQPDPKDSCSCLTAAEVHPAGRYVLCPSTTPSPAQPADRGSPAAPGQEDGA

CN(C)c1nccc(-c2cnn3ncccc23)n1
remaining binding (binding; 1 µM): 100%

O=C(NCCCN1CCOCC1)c1ccc(Nc2nccc(-c3cc4ccccc4s3)n2)cc1
remaining binding (binding, competition with immobilised ligand; 1 µM): 38%

CN([C@@H]1CCc2c(CC(=O)O)c3cc(S(C)(=O)=O)ccc3n2C1)S(=O)(=O)c1ccc(F)cc1
remaining binding (cell-free assay, competition with immobilised ligand; 1 µM): 100%

c1cnn2ncc(-c3ccnc(N4CCC45COC5)n3)c2c1
remaining binding (binding; 1 µM): 74%

C=CC(=O)N1CCC(C(=O)NCC(=O)N2CCN(c3nc(-c4cnc(N)nc4C(F)F)nc(N4CCOCC4)n3)CC2)CC1
remaining binding (binding, competition with immobilised ligand; 1 µM): 97%

C[C@H](c1ccc(F)cc1)N(Cc1cccc(C(=O)O)c1)C(=O)c1cnc2ccccc2c1
remaining binding (cell-free assay, competition with immobilised ligand; 1 µM): 100%

O=C(Nc1c[nH]nc1C(=O)NC1CCNCC1)c1cc(F)cc(F)c1
remaining binding (binding, competition with immobilised ligand; 1 µM): 100%

CNC(=O)[C@@H]1CC[C@@H](n2c(-c3ccc4cnccc4c3)nc3ccc(C(=O)NCc4cccc(C(N)=O)c4)cc32)C1
remaining binding (binding, competition with immobilised ligand; 1 µM): 99%

CN(C)c1nccc(-c2cnc3ncccn23)n1
remaining binding (binding; 1 µM): 100%

C[C@@H](c1cccc(C#N)c1)n1cc(Cl)cc(C(N)=O)c1=N
remaining binding (cell-free assay, competition with immobilised ligand; 1 µM): 100%

O=C(c1ccc(Nc2nccc(-c3cc4ccccc4s3)n2)cc1)N1CCC(N2CCCC2)CC1
remaining binding (binding, competition with immobilised ligand; 1 µM): 33%

c1cncc(-c2cccc(Nc3nccc(NC4CCCCC4)n3)c2)c1
remaining binding (binding, competition with immobilised ligand; 10 µM): 4%

Cc1nccc(COC(=O)N2C[C@@H]3[C@@H](CNC(=O)c4ccc5[nH]nnc5c4)[C@@H]3C2)n1
remaining binding (cell-free assay, competition with immobilised ligand; 1 µM): 88%

N[C@@H]1CCN(c2nccc(-c3cnn4ncccc34)n2)C1
remaining binding (binding; 1 µM): 100%

C[C@@H]1CN(c2ccc3ncc(-c4ccc5[nH]nc(C6CC6)c5c4)n3n2)C[C@H](C)O1
remaining binding (binding, competition with immobilised ligand; 0.5 µM): 60%

CCc1ccccc1C(=O)Nc1n[nH]c2c(C)c(F)c(C3C(C#N)=C(C)N(C)C(C)=C3C#N)cc12
remaining binding (binding, competition with immobilised ligand; 1 µM): 100%
